One block for each molecule: values may come before it.
Key:
[1] = target: Large neutral amino acids transporter small subunit 1 (Rattus norvegicus) (UniProt Q63016); assay: Binding affinity at LAT1 in rat brain assessed Inhibition of [14C]L-leucine PA uptake at 70 uM; assay type: tissue-based
Procedure, shortened: (§1)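 In situ rat brain perfusion with pH 7.4 bicarbonate-buffered saline (37 °C, 95% O2/5% CO2). [14C]L-leucine 0.2 µCi/mL perfused 30 s alone (100% PA product) or co-perfused with 70 µM prodrug. PA product derived from brain radioactivity measured by liquid scintillation counting; [14C]sucrose (0.2 µCi/mL) used as vascular marker. Inhibition relative to control PA; n=3–5.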

[2] = Stability in aqueous buffer at pH 7.4; assay type: physicochemical
Procedure, shortened: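 Chemical hydrolysis in 0.16 M phosphate buffer pH 7.4 (ionic strength 0.5) at 37 °C in a thermostatted water bath. Disappearance followed by HPLC; pseudo-first-order half-life; n=2.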

[3] = Stability in rat serum assessed as half life of hydrolysis; assay type: ADME, cell-free
Procedure, shortened: (§2)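 Enzymatic hydrolysis at 37 °C in rat serum diluted to 80%, brain homogenate diluted to 20%, or liver homogenate diluted to 50% (v/v) with 0.16 M phosphate buffer pH 7.4. Aliquots taken into acetonitrile to precipitate protein, then analysed by HPLC. Pseudo-first-order half-lives; n=3.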

[4] = Stability in rat brain assessed as half life of hydrolysis; assay type: ADME, tissue-based; procedure, shortened: as §2
[5] = Stability in rat liver assessed as half life of hydrolysis; assay type: ADME, tissue-based; procedure, shortened: as §2
[6] = target: Large neutral amino acids transporter small subunit 1 (Rattus norvegicus) (UniProt Q63016); assay: Inhibition of [14C]L-leucine uptake at LAT1 in rat brain at 70 uM by perfusion technique; assay type: tissue-based; procedure, shortened: as §1
[7] = (§3) Drug uptake in rat brain after 60 secs perfusion; assay type: ADME, tissue-based; details: brain, other: perfusion
Procedure, shortened: (§4)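 In situ rat brain perfusion, 60 s at 37 °C, with seven prodrug concentrations from 0 to 138 µM in bicarbonate-buffered saline pH 7.4. Vasculature then washed 30 s with cold (5 °C) prodrug-free medium. Brain hemisphere homogenised, acidified, ethyl acetate-extracted and analysed by HPLC. Km and Vmax from nonlinear Michaelis–Menten fit; mean ± SD, n=3.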

Brain [8] = assay: as §3; assay type: ADME, tissue-based; details: in vivo, 1 min; procedure, shortened: as §4
Brain [9] = assay: Drug uptake in rat brain at 64 uM by perfusion technique; assay type: ADME, tissue-based; details: in vivo
Procedure, shortened: (§5)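 Rat brain perfused in situ for 60 s at 37 °C with 64 µM prodrug, alone or with 2 mM BCH added to the medium. Vasculature washed 30 s with cold prodrug-free medium. Brain uptake in pmol/mg/min quantified by HPLC after extraction; n=3; two-tailed independent t test.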

Brain [10] = assay: Drug uptake in rat brain at 64 uM in presence of 2-aminobicyclo(2,2,1)heptane-2-carboxylic acid by perfusion technique; assay type: ADME, tissue-based; details: in vivo; procedure, shortened: as §5

Sequence of Large neutral amino acids transporter small subunit 1 (Rattus norvegicus) (Q63016 whole entry, looked up, the tested form may be a part): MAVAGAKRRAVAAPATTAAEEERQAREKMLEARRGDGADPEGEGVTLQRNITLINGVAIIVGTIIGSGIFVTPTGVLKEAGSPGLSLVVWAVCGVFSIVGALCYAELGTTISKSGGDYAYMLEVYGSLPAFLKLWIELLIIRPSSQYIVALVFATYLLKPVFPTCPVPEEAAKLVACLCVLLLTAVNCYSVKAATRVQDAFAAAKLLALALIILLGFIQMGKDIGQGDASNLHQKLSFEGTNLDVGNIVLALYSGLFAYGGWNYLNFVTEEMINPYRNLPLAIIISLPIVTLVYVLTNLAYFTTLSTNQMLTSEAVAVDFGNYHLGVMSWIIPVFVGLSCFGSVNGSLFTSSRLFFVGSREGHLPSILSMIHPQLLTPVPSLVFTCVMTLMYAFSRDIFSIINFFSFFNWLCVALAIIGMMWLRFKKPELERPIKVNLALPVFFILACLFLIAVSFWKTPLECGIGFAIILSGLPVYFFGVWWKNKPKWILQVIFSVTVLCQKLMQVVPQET

SMILES: CC(C)CC(NC(=O)C(C)c1cccc(C(=O)c2ccccc2)c1)C(=O)O (stereo not drawn)
- Activity [1]: 0.0266 mL/s/g

SMILES: CC(C(=O)Oc1ccc(C[C@H](N)C(=O)O)cc1)c1cccc(C(=O)c2ccccc2)c1.Cl (stereo partly drawn)
- half-life [2]: 1350 min
- half-life [3]: 10.2 min
- half-life [4]: 4.4 min
- half-life [5]: 2.8 min
- inhibition [6]: 98.5%
- Km at 1 min [7]: 22.5 µM
- Vmax (Brain [8]): 1.41 pmol/min/mg
- Drug uptake (Brain [9]): 0.846 pmol/min/mg
- Drug uptake (Brain [10]): 0.362 pmol/min/mg

SMILES: CC(C(=O)NC(Cc1ccccc1)C(=O)O)c1cccc(C(=O)c2ccccc2)c1 (stereo not drawn)
- Activity [1]: 0.0191 mL/s/g

The next lines start with the values.

- Activity [1]: 0.0212 mL/s/g
SMILES: CC(C)C[C@H](N)C(=O)OCCOC(=O)C(C)c1cccc(C(=O)c2ccccc2)c1 (stereo partly drawn)

- Activity [1]: 0.0282 mL/s/g
SMILES: CC(C(=O)OCCOC(=O)[C@@H](N)Cc1ccccc1)c1cccc(C(=O)c2ccccc2)c1 (stereo partly drawn)

Reference: ChEMBL document CHEMBL1143245, “Large neutral amino acid transporter enables brain drug delivery via prodrugs” (J Med Chem, 2008)
